Reference: ChEMBL document CHEMBL1926569, “Novel (E)-1-(4-methyl-2-(alkylamino)thiazol-5-yl)-3-arylprop-2-en-1-ones as potent antimicrobial agents” (2011)

What was measured:
[1] = system: Aspergillus niger; test: Antifungal activity against Aspergillus niger ATCC 6275 after 72 hrs by serial dilution technique; assay type: functional; settings: ATCC 6275, 72 h
Method in brief: (§1)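 Modified microdilution in 96-well plates. Fungi were kept on malt agar at 4 °C. Spores were washed off in sterile 0.85% saline with 0.1% Tween 80. Compounds were dissolved at 1 mg/ml in 5% DMSO with 0.1% Tween 80 and added to malt broth with inoculum. Plates were shaken at 160 rpm for 72 h at 28 °C. Duplicate, repeated three times.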

[2] = system: Escherichia coli; test: Antibacterial activity against Escherichia coli ATCC 35210 after 24 hrs by microdilution method; assay type: functional; settings: ATCC 35210, 24 h
Method in brief: (§2)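 Broth microdilution in 96-well plates. Bacterial suspensions were adjusted in sterile saline to 1.0 × 10⁵ CFU/ml, prepared daily and kept at 4 °C. Compound was added to LB broth with 1.0 × 10⁴ CFU per well and shaken at 160 rpm for 24 h at […] (so in the source). MIC is the lowest concentration with no visible growth under a binocular microscope. OD655 was also read. Duplicate, repeated three times.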

[3] = system: Candida albicans; test: Ratio of ketoconazole to compound for Candida albicans isolated from human; assay type: functional
[4] = system: Penicillium ochrochloron; test: Ratio of bifonazole to compound for Penicillium ochrochloron ATCC 9112; assay type: functional
[5] = system: Aspergillus ochraceus; test: Ratio of ketoconazole to compound for Aspergillus ochraceus ATCC 12066; assay type: functional
[6] = system: Pseudomonas aeruginosa; test: Antibacterial activity against Pseudomonas aeruginosa ATCC 27853 incubated for 24 hrs followed by serial sub-cultivation for 24 hrs by microdilution; assay type: functional; settings: ATCC 27853, 24 h
Method in brief: (§3)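 MBC: after the 24 h LB broth microdilution (1.0 × 10⁴ CFU per well, 160 rpm), wells were serially sub-cultured into fresh broth plates and incubated a further 24 h. MBC is the lowest concentration with no visible growth, taken as 99.5% killing of the original inoculum. Duplicate, repeated three times.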

[7] = system: Aspergillus niger; test: Antifungal activity against Aspergillus niger ATCC 6275 incubated for 72 hrs followed by serial sub-cultivation for 72 hrs by serial dilution technique; assay type: functional; settings: ATCC 6275, 72 h
Method in brief: (§4)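 MFC: material from 72 h malt broth microdilution wells was serially sub-cultured into fresh broth plates and incubated a further 72 h at 28 °C. Fungicidal concentration is taken from growth after sub-culture. Duplicate, repeated three times.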

[8] = system: Penicillium ochrochloron; test: Antifungal activity against Penicillium ochrochloron ATCC 9112 incubated for 72 hrs followed by serial sub-cultivation for 72 hrs by serial dilution technique; assay type: functional; settings: ATCC 9112, 72 h; method in brief: as §4
[9] = system: Candida albicans; test: Antifungal activity against Candida albicans isolated from human after 72 hrs by serial dilution technique; assay type: functional; method in brief: as §1
[10] = system: Pseudomonas aeruginosa; test: Ratio of ampicillin MIC to compound MIC for Pseudomonas aeruginosa ATCC 27853; assay type: functional
[11] = system: Aspergillus fumigatus; test: Antifungal activity against Aspergillus fumigatus isolated from human incubated for 72 hrs followed by serial sub-cultivation for 72 hrs by serial dilution technique; assay type: functional; method in brief: as §4
[12] = system: Aspergillus ochraceus; test: Ratio of bifonazole to compound for Aspergillus ochraceus ATCC 12066; assay type: functional
[13] = system: Aspergillus fumigatus; test: Ratio of ketoconazole to compound for Aspergillus fumigatus isolated from human; assay type: functional
[14] = system: Enterococcus faecalis; test: Antibacterial activity against Enterococcus faecalis isolated from human incubated for 24 hrs followed by serial sub-cultivation for 24 hrs by microdilution; assay type: functional; method in brief: as §3
[15] = system: Staphylococcus aureus; test: Antibacterial activity against Staphylococcus aureus ATCC 6538 after 24 hrs by microdilution method; assay type: functional; settings: ATCC 6538, 24 h; method in brief: as §2
[16] = system: Aspergillus flavus; test: Antifungal activity against Aspergillus flavus ATCC 9643 incubated for 72 hrs followed by serial sub-cultivation for 72 hrs by serial dilution technique; assay type: functional; settings: ATCC 9643, 72 h; method in brief: as §4
[17] = system: Bacillus cereus; test: Antibacterial activity against clinical isolate of Bacillus cereus after 24 hrs by microdilution method; assay type: functional; method in brief: as §2
[18] = system: Trichoderma viride; test: Antifungal activity against Trichoderma viride IAM 5061 incubated for 72 hrs followed by serial sub-cultivation for 72 hrs by serial dilution technique; assay type: functional; settings: IAM 5061, 72 h; method in brief: as §4
[19] = system: Salmonella typhimurium; test: Antibacterial activity against Salmonella Typhimurium ATCC 13311 after 24 hrs by microdilution method; assay type: functional, Salmonella enterica subsp. enterica serovar Typhimurium; settings: Salmonella enterica, ATCC 13311, 24 h; method in brief: as §2
[20] = system: Pseudomonas aeruginosa; test: Antibacterial activity against Pseudomonas aeruginosa ATCC 27853 after 24 hrs by microdilution method; assay type: functional; settings: ATCC 27853, 24 h; method in brief: as §2
[21] = system: Aspergillus ochraceus; test: Antifungal activity against Aspergillus ochraceus ATCC 12066 incubated for 72 hrs followed by serial sub-cultivation for 72 hrs by serial dilution technique; assay type: functional; settings: ATCC 12066, 72 h; method in brief: as §4
[22] = system: Talaromyces funiculosus; test: Antifungal activity against Penicillium funiculosum ATCC 36839 incubated for 72 hrs followed by serial sub-cultivation for 72 hrs by serial dilution technique; assay type: functional; settings: ATCC 36839, 72 h; method in brief: as §4
[23] = system: Talaromyces funiculosus; test: Antifungal activity against Penicillium funiculosum ATCC 36839 after 72 hrs by serial dilution technique; assay type: functional; settings: ATCC 36839, 72 h; method in brief: as §1
[24] = system: Listeria monocytogenes; test: Antibacterial activity against Listeria monocytogenes NCTC 7973 after 24 hrs by microdilution method; assay type: functional; settings: NCTC 7973, 24 h; method in brief: as §2
[25] = system: Escherichia coli; test: Antibacterial activity against Escherichia coli ATCC 35210 incubated for 24 hrs followed by serial sub-cultivation for 24 hrs by microdilution; assay type: functional; settings: ATCC 35210, 24 h; method in brief: as §3
[26] = system: Aspergillus flavus; test: Antifungal activity against Aspergillus flavus ATCC 9643 after 72 hrs by serial dilution technique; assay type: functional; settings: ATCC 9643, 72 h; method in brief: as §1
[27] = system: Trichoderma viride; test: Ratio of bifonazole to compound for Trichoderma viride IAM 5061; assay type: functional
[28] = system: Trichoderma viride; test: Antifungal activity against Trichoderma viride IAM 5061 after 72 hrs by serial dilution technique; assay type: functional; settings: IAM 5061, 72 h; method in brief: as §1
[29] = system: Aspergillus niger; test: Ratio of bifonazole to compound for Aspergillus niger ATCC 6275; assay type: functional
[30] = system: Talaromyces funiculosus; test: Ratio of bifonazole to compound for Penicillium funiculosum ATCC 36839; assay type: functional
[31] = system: Micrococcus flavus; test: Antibacterial activity against Micrococcus flavus ATCC 10240 incubated for 24 hrs followed by serial sub-cultivation for 24 hrs by microdilution; assay type: functional; settings: ATCC 10240, 24 h; method in brief: as §3
[32] = system: Penicillium ochrochloron; test: Ratio of ketoconazole to compound for Penicillium ochrochloron ATCC 9112; assay type: functional
[33] = system: Aspergillus ochraceus; test: Antifungal activity against Aspergillus ochraceus ATCC 12066 after 72 hrs by serial dilution technique; assay type: functional; settings: ATCC 12066, 72 h; method in brief: as §1
[34] = system: Micrococcus flavus; test: Antibacterial activity against Micrococcus flavus ATCC 10240 after 24 hrs by microdilution method; assay type: functional; settings: ATCC 10240, 24 h; method in brief: as §2
[35] = system: Salmonella typhimurium; test: Antibacterial activity against Salmonella Typhimurium ATCC 13311 incubated for 24 hrs followed by serial sub-cultivation for 24 hrs by microdilution; assay type: functional, Salmonella enterica subsp. enterica serovar Typhimurium; settings: Salmonella enterica, ATCC 13311, 24 h; method in brief: as §3
[36] = system: Bacillus cereus; test: Antibacterial activity against clinical isolate of Bacillus cereus incubated for 24 hrs followed by serial sub-cultivation for 24 hrs by microdilution; assay type: functional; method in brief: as §3
[37] = system: Listeria monocytogenes; test: Antibacterial activity against Listeria monocytogenes NCTC 7973 incubated for 24 hrs followed by serial sub-cultivation for 24 hrs by microdilution; assay type: functional; settings: NCTC 7973, 24 h; method in brief: as §3
[38] = system: Penicillium ochrochloron; test: Antifungal activity against Penicillium ochrochloron ATCC 9112 after 72 hrs by serial dilution technique; assay type: functional; settings: ATCC 9112, 72 h; method in brief: as §1
[39] = system: Aspergillus ochraceus; test: Antifungal activity against Aspergillus ochraceus after 72 hrs by serial dilution technique
[40] = system: Enterococcus faecalis; test: Antibacterial activity against Enterococcus faecalis isolated from human after 24 hrs by microdilution method; assay type: functional; method in brief: as §2
[41] = system: Candida albicans; test: Antifungal activity against Candida albicans isolated from human incubated for 72 hrs followed by serial sub-cultivation for 72 hrs by serial dilution technique; assay type: functional; method in brief: as §4
[42] = system: Staphylococcus aureus; test: Antibacterial activity against Staphylococcus aureus ATCC 6538 incubated for 24 hrs followed by serial sub-cultivation for 24 hrs by microdilution method; assay type: functional; settings: ATCC 6538, 24 h; method in brief: as §3
[43] = system: Candida albicans; test: Ratio of bifonazole to compound for Candida albicans isolated from human; assay type: functional

CCNc1nc(C)c(C(=O)/C=C/c2ccc([N+](=O)[O-])cc2)s1
63.1 µM: MBC [6] | MFC [7] | MFC [11] | MBC [14] | MIC [17] | MFC [18] | MFC [22] | MIC [26] | MIC [33] | MBC [35] | MIC [38] | MFC [41]
94.6 µM: MIC [2] | MIC [15] | MIC [24] | MBC [25] | MBC [31] | MIC [34] | MBC [36] | MBC [37] | MBC [42]
10: Ratio [3] | Ratio [4] | Ratio [5] | Ratio [10] | Ratio [12] | Ratio [13] | Ratio [27] | Ratio [29] | Ratio [30] | Ratio [32] | Ratio [43]
78.8 µM: MFC [8] | MFC [16] | MFC [21]
47.3 µM: MIC [1] | MIC [19] | MIC [20] | MIC [28] | MIC [39] | MIC [40]
31.5 µM: MIC [9] | MIC [23]

c1ccc(-c2ccc(C(c3ccccc3)n3ccnc3)cc2)cc1 (centres undefined) [BIFONAZOLE]
320 µM: MIC [9]
480 µM: MIC [1] | MIC [26] | MIC [33] | MIC [38] | MIC [39] | MFC [41]
640 µM: MFC [7] | MFC [8] | MFC [11] | MFC [16] | MIC [23] | MIC [28]
800 µM: MFC [18] | MFC [21] | MFC [22]
